Sampled rows, rich in hits. Any-hit rate of the full collection: about 2.2%.
rCAG RNA binder: binds r(CAG) RNA repeats; r(CAG) RNA repeat, TO-PRO-1 dye displacement fluorescence; inhibition, % at 3 µM; 370,000 tested, 1.3% active;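 active = inhibition above the plate cutoff, the mean of all test compounds on that plate plus 3 SD, cut at about 35% in these data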;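 note: 0% = DMSO alone and 100% = 100 µM mitoxantrone as full dye displacement; higher means more dye released from RNA so lower well fluorescence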
ARFGAP1 inhibitor: inhibitors of rat ARFGAP1; Arfgap1-stimulated ARF1 GTP hydrolysis, GDP FP detection; 360,000 tested, 0.26% active; Q62848; inhibition, % at 16.5 µM;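 active = inhibition above a per-plate limit, mean inhibition of low control wells plus 3 SD, cut at about 25% in these data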;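 note: 0% = DMSO wells with enzyme and 100% = wells lacking Arfgap1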
Target sequence (Q62848 1-136 limits assumed): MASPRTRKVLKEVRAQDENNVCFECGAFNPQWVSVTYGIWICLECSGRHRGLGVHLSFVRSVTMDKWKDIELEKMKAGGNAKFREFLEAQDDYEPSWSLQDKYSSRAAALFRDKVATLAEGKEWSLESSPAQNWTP
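Material: truncated rat Arfgap1 GAP domain; Incubation: compound-enzyme preincubation 20 min, reaction 120 min, detection 60 min, 25 °C; Read-out: percent inhibition of Arfgap1-stimulated GTP hydrolysis; Technique: FP, GDP Alexa 633 tracer displaced from anti-GDP antibody, 620/688 nm; Controls: No-Arfgap1 wells (100%) versus DMSO full-reaction wells (0%); Replication: single well per compound.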
NadD inh: inhibitors of Staphylococcus aureus NadD. purified NadD enzyme, colorimetric absorbance read-out. 360,000 tested, 0.78% active. inhibition, % at 20 µM; in the data active = inhibition above about 26%
ASAP1 GAP inh: inhibitors of human ASAP1 ArfGAP activity | AID 624377 | Q9ULH1 | inhibition, % at 16.5 µM | ASAP1-stimulated ARF1 GTP hydrolysis, GDP FP detection | 360,000 tested, 0.19% active; in the data active = inhibition above about 25%;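 note: 0% = vehicle with enzyme and substrate and 100% = no enzyme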
Target sequence (Q9ULH1 325-724 limits assumed): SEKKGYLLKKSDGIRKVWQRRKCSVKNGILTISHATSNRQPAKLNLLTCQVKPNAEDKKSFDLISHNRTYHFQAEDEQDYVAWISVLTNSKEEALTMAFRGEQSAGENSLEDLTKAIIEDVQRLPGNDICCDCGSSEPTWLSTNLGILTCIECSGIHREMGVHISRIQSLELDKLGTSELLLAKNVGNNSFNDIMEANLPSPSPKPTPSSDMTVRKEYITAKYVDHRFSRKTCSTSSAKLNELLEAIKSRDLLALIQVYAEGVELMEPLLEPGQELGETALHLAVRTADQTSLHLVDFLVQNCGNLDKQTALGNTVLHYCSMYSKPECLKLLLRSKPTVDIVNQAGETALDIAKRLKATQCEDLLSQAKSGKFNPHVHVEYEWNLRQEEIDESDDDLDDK
NadD inh conf: confirmation of Staphylococcus aureus NadD inhibitors; 2,000 tested, 13% active; shares compounds with NadD inh; purified S. aureus NadD, colorimetric enzyme assay; inhibition, % at 20 µM; AID 624309; in the data active = inhibition mostly above about 42%, no sharp cut-off; inactive = mostly below about 42%
rCAG bind conf: r(CAG) RNA repeat binding, confirmation. shares compounds with rCAG RNA binder. TO-PRO-1 dye displacement fluorescence. 4,300 tested, 70% active. AID 652065. inhibition, % at 3 µM;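 active = inhibition above a per-plate cutoff, the mean inhibition of sample wells plus 3 SD, cut at about 35% in these data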;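 note: loss of TO-PRO-1 fluorescence as compound displaces dye from 1x1 AA loop RNA; 0% = DMSO only wells and 100% = 100 µM mitoxantrone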
dCAG dye counter: disrupts DNA CAG TO-PRO-1 complex, flagging rCAG hits. d(CAG) DNA oligo TO-PRO-1 dye displacement, fluorescence. AID 652068. shares compounds with rCAG RNA binder. inhibition, % at 3 µM. 4,300 tested, 94% active;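 active = inhibition above its plate's cutoff, the mean test-well inhibition plus 3 SD, cut at about 4.8% in these data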;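 note: 0% = DNA dye mix with DMSO and 100% = 100 µM mitoxantrone; hits displace the dye from DNA and so lower well fluorescence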
* marks the source's active call; other numbers are inactive results; / = no result given.

SMILES	rCAG RNA binder	ARFGAP1 inhibitor	NadD inh	ASAP1 GAP inh	others
Cc1ccc2c(c1Cl)NC(C(=O)O)C1CC(Sc3ccccc3[N+](=O)[O-])C(Cl)C21 (stereo unspecified)	/	/	35.7*	/	NadD inh conf=31.1
Cc1cc(N2CCNC[C@H]2C)ccc1N1CC[C@@H](O)C1	3.9	1.0	/	-4.5
CCN(CC)C(=O)c1ccc2c(c1)C1C=CCC1C(C(=O)O)N2 (stereo unspecified)	46.0*	-2.8	18.6	-5.4
Nc1c(C(=O)OCc2ccccc2)c2nc3ccccc3nc2n1Cc1cccs1	8.0	-1.2	30.2*	11.4	NadD inh conf=23.4
O=c1[nH]c(=O)n(CCC2=CCCCC2)c(O)c1/C=N/Nc1cccc2ccccc12	25.5	2.1	30.5*	4.1
C=CCN1C[C@H](C)N(C(c2ccc(C(=O)N(CC)CC)cc2)c2cccc(OC)c2)CC1C (stereo partly specified)	-1.1	10.1	/	12.4
Cc1cccc(N2C(=O)NC(=O)/C(=C\c3cc(C)n(-c4sc5c(c4C#N)CCCC5)c3C)C2=O)c1C	7.7	-12.4	29.1*	-8.8
CCOC(=O)CC[C@@H]1CC[C@]2(CCCN(Cc3ccncc3)C2)O1	-0.1	/	/	/
CN1C(=O)/C(=C\c2ccc(Br)s2)C(=O)NC1=S	10.1	-0.4	34.3*	0.1
NS(=O)(=O)c1ccc(-c2ccc(C=C3C(=O)NC(=O)NC3=O)o2)cc1	3.4	6.4	2.3	-4.6
C[C@H](NC(=O)OCc1ccccc1)[P+](=O)O	2.8	/	/	/
COc1cc(CCN)c(OC)cc1C	0.4	1.8	/	5.8
Cc1cccc(N2C(=O)NC(=O)/C(=C\c3ccc4c(c3)CCCN4Cc3ccccc3)C2=O)c1	9.2	-4.6	37.5*	-7.8
O=c1[nH]c(=S)n(C2CC2)c(O)c1/C=N/Nc1ccccc1	12.8	6.5	3.4	-13.1
CCOc1ccc(N2C(=O)/C(=C/c3ccco3)C(=O)NC2=S)cc1	/	/	86.8*	/
COc1ccc(N2C(=O)/C(=C/c3ccc(C)o3)C(=O)NC2=S)c(OC)c1	43.9*	-1.7	-1.5	2.4
COc1ccc(N2C(=O)/C(=C/c3ccc(OC)c(OC)c3)C(=O)NC2=S)cc1	21.8	-4.8	6.2	-12.3
CCOC(=O)COc1ccc(/C=C2\C(=O)NC(=S)N(c3ccc(OC)cc3)C2=O)cc1OC	23.9	2.8	-6.8	1.2
CCC(C)N1C(=O)/C(=C/c2ccc3c(c2)CCN3CCCCl)C(=O)NC1=S (stereo unspecified)	26.0	11.6	39.7*	15.4
c1ccc(Cn2nnnc2C2CN=C(c3ccccc3)c3ccccc3N2)cc1 (stereo unspecified)	4.8	/	/	/
CCCCCn1c(=O)c(C(=O)Nc2ccccc2)c(O)c2ccccc21	2.0	-2.9	3.3	5.4
O=c1[nH]c2ccccc2n1C1CCN(C(c2ccccc2)c2nnnn2-c2ccc3c(c2)OCCO3)CC1 (stereo unspecified)	7.6	3.9	31.2*	9.4	NadD inh conf=9.0
O=C1NCN(c2ccccc2)C12CCN(C(c1ccccc1)c1nnnn1-c1ccc3c(c1)OCCO3)CC2 (stereo unspecified)	10.4	8.1	18.8	6.3
O=c1[nH]c2ccccc2n1C1CCN(C(c2ccccc2OC(F)(F)F)c2nnnn2-c2ccc3c(c2)OCCO3)CC1 (stereo unspecified)	12.0	11.1	28.9*	-1.8	NadD inh conf=10.7
O=C(O)c1ccc2c(c1)C1C(Cl)C(Sc3ccccc3[N+](=O)[O-])CC1C(c1cccc([N+](=O)[O-])c1)N2 (stereo unspecified)	/	/	32.9*	/
SMILES	rCAG RNA binder	ARFGAP1 inhibitor	NadD inh	ASAP1 GAP inh	others
CCN(CC)C(=O)c1ccc2c(c1)C1C(Cl)C(Sc3ccccc3[N+](=O)[O-])CC1C(C(=O)O)N2 (stereo unspecified)	/	/	21.0	/
CC(C)(C)n1nnnc1C1CN=C(c2ccccc2)c2ccccc2N1 (stereo unspecified)	-1.3	/	/	/
O=c1[nH]c(=S)n(C2CC2)c(O)c1/C=N/Nc1cccc2ccccc12	33.9	-1.4	29.7*	0.7
O=C1NC(=O)C(=Cc2ccc(SC3CCCCC3)o2)C(=O)N1	30.9	1.6	36.5*	-2.5
O=C1NC(=S)NC(=O)C1=Cc1ccc(Br)s1	2.5	-1.1	45.9*	-3.5
Clc1cccc(N2Cc3cc(-c4ccccc4)ccc3-n3nncc3C2)c1	8.8	-11.3	33.1*	-3.0
O=C1NCN(c2ccccc2)C12CCN(C(c1cccc3ccccc13)c1nnnn1-c1ccc3c(c1)OCCO3)CC2 (stereo unspecified)	2.7	10.4	31.2*	6.8	NadD inh conf=19.1
Cc1cc(O)c2c(c1)C(=O)[C@@]13C(=C2O)C(=O)[C@H]2C(O)[C@@H]1[C@H]1C(O)[C@@H]3C(=O)C3=C(O)c4c(O)cc(C)cc4C(=O)[C@@]312 (stereo partly specified)	1.5	/	/	/
CC(C)(C)NC(=O)CN1C(=O)[C@@H](Cc2c[nH]c3ccccc23)N=C(c2ccccc2)c2ccccc21	4.9	/	/	/
CC(c1ccccc1)n1cc(C(=O)NC2CCCC2)nn1 (stereo unspecified)	1.3	/	/	/
O=C1NC(=S)NC(=O)C1=Cc1c(Cl)cccc1Cl	2.6	-1.7	10.0	8.1
O=C1NCN(c2ccccc2)C12CCN(C(c1ccnc3ccccc13)c1nnnn1Cc1ccccc1)CC2 (stereo unspecified)	3.8	-4.6	4.8	7.4
O=C1NC(=O)C(=Cc2ccc(-c3cc(Cl)ccc3[N+](=O)[O-])o2)C(=O)N1	3.0	-5.7	38.2*	-4.0
COC1C(OC(=O)c2ccc(C)[nH]2)C(O)C(Oc2ccc3c(O)c(NC(=O)c4ccc(O)c(CC=C(C)C)c4)c(=O)oc3c2Cl)OC1(C)C (stereo unspecified)	77.2*	12.3	31.4*	2.5	NadD inh conf=50.4*;rCAG bind conf=89.0*;dCAG dye counter=69.6*
O=C(NCCN1CCC2(CC1)C(=O)NCN2c1ccccc1)c1ccc(F)c(F)c1	-2.7	2.5	/	0.0
COc1ccc(Cc2cn(C)c(N)n2)cc1	4.1	/	/	/
O=C1NC(=O)C(=Cc2ccc(-c3ccccc3[N+](=O)[O-])o2)C(=O)N1	1.3	1.9	23.5	4.1
O=C1NCN(c2ccccc2)C12CCN(C(c1cccc3ccccc13)c1nnnn1Cc1ccccc1)CC2 (stereo unspecified)	13.2	-3.6	31.8*	0.9	NadD inh conf=18.2
Cc1cc(N2CCNC[C@H]2C)ccc1N1CCN[C@H](C)C1	4.8	-2.8	/	-7.6
COc1ccc(/C=C2/C(=O)NC(=O)N(c3ccc(C)c(C)c3)C2=O)cc1CN1C(=O)c2ccccc2C1=O	8.1	11.4	28.8*	-5.8
CCCCCCn1c(=O)c(C(=O)Nc2c(C)n(C)n(-c3ccccc3)c2=O)c(O)c2ccccc21	0.1	1.1	32.1*	3.4	NadD inh conf=7.2

Source: PubChem
